Assays:
[1] = test system: CCRF-CEM; assay: Cellular uptake in human CEM cells up to 14 hrs by FACS analysis at 37 degC; format: ADME, cell-based
In short: (§1)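 CEM cells taken in log phase and resuspended at 0.5×10^6 cells/mL in RPMI with 2% FBS, preincubated 30 min at 37 °C. Fluorescein-labelled conjugate added at 50 nM–1 µM and incubated. Cells harvested at 30 min, 3 h and 14 h, washed in PBS and scored for FITC-positive cells by FACScan, with propidium iodide (1 µg/mL) to exclude dead cells.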

[2] = test system: CCRF-CEM; assay: Cellular uptake in human CEM cells at 0.5 uM after 12 hrs by confocal microscopic analysis; format: ADME, cell-based
In short: (§2)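 CEM cells incubated 12 h with FITC-labelled conjugate (0.5 and 1 µM) or with 1 µM FITC-labelled naked PNA. Cells then washed, nuclei DAPI-stained, and imaged by confocal microscopy with FITC read at 488 nm.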

[3] = test system: CCRF-CEM; assay: Cellular uptake in human CEM cells up to 14 hrs by FACS analysis; format: ADME, cell-based; in short: as §1
[4] = Cytotoxicity against human CEM cells assessed as cell viability at 0.2 to 1 uM by propidium iodide-staining based flow cytometric analysis; details: CCRF-CEM cells, read-out: Activity
In short: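 CEM cells exposed to labelled conjugate at 0.2–1 µM under uptake-assay conditions. Viability scored by propidium iodide exclusion during flow cytometry.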

[5] = test system: CCRF-CEM; assay: Cellular uptake in human CEM cells at 0.2 uM within 14 hrs by FACS analysis; format: ADME, cell-based; in short: as §1
[6] = test system: CCRF-CEM; assay: Cellular uptake in human CEM cells up to 14 hrs by FACS analysis at 4 degC; format: ADME, cell-based; in short: as §1
[7] = test system: CCRF-CEM; assay: Cellular uptake in human CEM cells at 0.2 uM within 30 mins by FACS analysis; format: ADME, cell-based; details: 0.5 h; in short: as §1
[8] = Cellular uptake in human Huh7.5 cells at 1 uM after 10 hrs by DAPI/WGA-Rhodamine-staining based confocal microscopic analysis in presence of chloroquine; format: ADME, cell-based; details: huh-7, 10 h
In short: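 Huh7.5 cells incubated with 1 µM FITC-labelled conjugate, with or without the endosome disruptor chloroquine, for 10 h. Cells then PBS-washed, fixed in 4% paraformaldehyde, stained with WGA-rhodamine (membrane glycoproteins) and DAPI (nuclei), and imaged by confocal microscopy, FITC at 488 nm.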

[9] = test system: CCRF-CEM; assay: Cellular uptake in human CEM cells at 0.3 uM within 14 hrs by FACS analysis; format: ADME, cell-based; in short: as §1
[10] = test system: CCRF-CEM; assay: Cellular uptake in human CEM cells at 1 uM after 12 hrs by confocal microscopic analysis; format: ADME, cell-based; in short: as §2
[11] = test system: CCRF-CEM; assay: Cellular uptake in human CEM cells at 50 nM to 1 uM by FACS analysis; format: ADME, cell-based; details: 0.05 µM, TDE = time-dependent effect; in short: as §1

| Compound | Drug uptake [1] | Drug uptake [2] [%] | Drug uptake [3] | viability at 1 µM [4] [%] | Drug uptake [5] [%] | Drug uptake [6] | Drug uptake [7] [%] | Drug uptake [8] | Drug uptake [9] [%] | Drug uptake [10] | Drug uptake [11] |
| --- | --- | --- | --- | --- | --- | --- | --- | --- | --- | --- | --- |
| CO[C@H]1O[C@H](CN)[C@@H](OCCCCCC(=O)NCCN(CC(=O)NCCN(CC(=O)NCCN(CC(=O)NCCN(CC(=O)NCCN(CC(=O)NCCN(CC(=O)NCCN(CC(=O)NCCN(CC(=O)NCCN(CC(=O)NCCN(CC(=O)NCCN(CC(=O)NCCN(CC(=O)NCCN(CC(=O)NCCN(CC(=O)NCCN(CC(=O)NCCN(CC(=O)N[C@@H](CCCCNC(=S)Nc2ccc(-c3c4ccc(=O)cc-4oc4cc(O)ccc34)c(C(=O)O)c2)C(N)=O)C(=O)Cn2cc(C)c(=O)[nH]c2=O)C(=O)Cn2ccc(N)nc2=O)C(=O)Cn2cc(C)c(=O)[nH]c2=O)C(=O)Cn2cnc3c(N)ncnc32)C(=O)Cn2cnc3c(=O)[nH]c(N)nc32)C(=O)Cn2cnc3c(N)ncnc32)C(=O)Cn2ccc(N)nc2=O)C(=O)Cn2cc(C)c(=O)[nH]c2=O)C(=O)Cn2ccc(N)nc2=O)C(=O)Cn2cnc3c(=O)[nH]c(N)nc32)C(=O)Cn2cnc3c(=O)[nH]c(N)nc32)C(=O)Cn2cnc3c(N)ncnc32)C(=O)Cn2ccc(N)nc2=O)C(=O)Cn2ccc(N)nc2=O)C(=O)Cn2ccc(N)nc2=O)C(=O)Cn2cc(C)c(=O)[nH]c2=O)[C@H](O)[C@H]1N | Active | 90 | Dose-dependent effect | > 95 | 85 | Active | 10 | Active | 100 | 99% | tde |
| Cc1cn(CC(=O)N(CCN)CC(=O)NCCN(CC(=O)NCCN(CC(=O)NCCN(CC(=O)NCCN(CC(=O)NCCN(CC(=O)NCCN(CC(=O)NCCN(CC(=O)NCCN(CC(=O)NCCN(CC(=O)NCCN(CC(=O)NCCN(CC(=O)NCCN(CC(=O)NCCN(CC(=O)NCCN(CC(=O)NCCN(CC(=O)N[C@@H](CCCCNC(=S)Nc2ccc(-c3c4ccc(=O)cc-4oc4cc(O)ccc34)c(C(=O)O)c2)C(N)=O)C(=O)Cn2cc(C)c(=O)[nH]c2=O)C(=O)Cn2ccc(N)nc2=O)C(=O)Cn2cc(C)c(=O)[nH]c2=O)C(=O)Cn2cnc3c(N)ncnc32)C(=O)Cn2cnc3c(=O)[nH]c(N)nc32)C(=O)Cn2cnc3c(N)ncnc32)C(=O)Cn2ccc(N)nc2=O)C(=O)Cn2cc(C)c(=O)[nH]c2=O)C(=O)Cn2ccc(N)nc2=O)C(=O)Cn2cnc3c(=O)[nH]c(N)nc32)C(=O)Cn2cnc3c(=O)[nH]c(N)nc32)C(=O)Cn2cnc3c(N)ncnc32)C(=O)Cn2ccc(N)nc2=O)C(=O)Cn2ccc(N)nc2=O)C(=O)Cn2ccc(N)nc2=O)c(=O)[nH]c1=O | – | – | – | – | – | – | – | – | – | Not Active | – |

From ChEMBL document CHEMBL2163276, “A peptide nucleic acid-aminosugar conjugate targeting transactivation response element of HIV-1 RNA genome shows a high bioavailability in human cells and strongly inhibits tat-mediated transactivation of HIV-1 transcription” (J Med Chem, 2012)
